The source made the active and inactive calls. The rule behind the calls is not given here.
Tests used:
[1] = Oral bioavailability in Beagle dog by LC/MS/MS analysis; type: ADME, organism-based, Canis lupus familiaris; details: in vivo
Hepatitis C virus [2] = test: Antiviral activity against Hepatitis C virus genotype 1 infected in human assessed as reduction in plasma viral load administered orally measured after 12 hrs; type: functional, organism-based; details: Hepacivirus hominis
Procedure, shortened: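 HCV genotype 1-infected subjects received single oral doses of 10, 60 or 120 mg. Plasma HCV RNA was followed, and mean log10 reduction in viral load was read 12 h after dosing.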

[3] = Genotoxicity in micronucleus (unknown origin)
[4] = Cytotoxicity against human HuH7 cells; type: cell-based; details: Huh-7 cells
[5] = Drug uptake into human hepatocytes by silicone oil layer method; type: ADME, cell-based, Hepatocyte
Hepatitis C virus [6] = test: Antiviral activity against Hepatitis C virus genotype 1a H77 assessed as inhibition of HCV replicon-encoded Renilla luciferase reporter activity after 4 days by cell-based HCV replicon assay; type: functional, organism-based, Hepacivirus hominis; details: genotype 1a H77, 96 h
[7] = Drug uptake into Sprague-Dawley rat hepatocytes by silicone oil layer method; type: ADME, cell-based, Hepatocyte
[8] = AUC in Sprague-Dawley rat at 15 mg/kg, po administered via gavage by LC/MS/MS analysis; type: ADME, organism-based; design: dose 15 mg/kg, route oral; details: plasma
Homo sapiens [9] = test: Cardiovascular toxicity in healthy human assessed as mild bradycardia at 120 mg, po by electrocardiography; type: organism-based; details: in vivo
Homo sapiens [10] = test: Cardiovascular toxicity in healthy human assessed as PR-interval prolongation at 120 mg, po by electrocardiography; type: organism-based; details: in vivo
[11] = Tmax in po dosed human; type: ADME, organism-based; details: in vivo
Homo sapiens [12] = test: Cardiovascular toxicity in healthy human assessed as junctional rhythm disturbances at 120 mg, po by electrocardiography; type: organism-based; details: in vivo
[13] = Drug uptake into dog hepatocytes by silicone oil layer method; type: ADME, cell-based, Canis lupus familiaris, Hepatocyte
Homo sapiens [14] = test: Cardiovascular toxicity in Hepatitis C virus genotype 1 infected human assessed as junctional rhythm disturbances at 120 mg, po by electrocardiography; type: organism-based; details: in vivo
Liver = test: Drug uptake in intraduodenally dosed Sprague-Dawley rat liver measured per gm of tissue over 4 hrs by LC/MS/MS analysis; type: ADME, organism-based; details: in vivo, other
Procedure, shortened: (§1)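 Abbreviated rat screen: surgically prepared rats were dosed intraduodenally. Plasma was sampled over 4 h, and liver was collected at the 4 h end point. Plasma was precipitated with two volumes of ACN plus internal standard. Liver was weighed and homogenized in 2 volumes of 20% Hanks buffered salt solution/80% ACN. Both were quantified by LC/MS/MS.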

Hepatitis C virus [15] = test: Antiviral activity against Hepatitis C virus genotype 1b Con1 after 4 days by cell-based replicon assay; type: functional, organism-based, Hepacivirus hominis; details: isolate Con1, 96 h
Cytochrome P450 3A4 = Cytochrome P450 3A4 (Homo sapiens, UniProt P08684); test: Inhibition of CYP3A4 (unknown origin); type: ADME
[16] = AUC in intraduodenally dosed Sprague-Dawley rat plasma measured over 4 hrs by LC/MS/MS analysis; type: ADME, organism-based; design: time < 4 hr, route intraduodenal; details: Sprague-Dawley, plasma; procedure, shortened: as §1
[17] = tested on: Bovine viral diarrhea virus 1; test: Antiviral activity against Bovine viral diarrhea virus; type: functional, organism-based
[18] = tested on: Canine parainfluenza virus; test: Antiviral activity against Canine parainfluenza virus; type: functional
[19] = Binding affinity to P-glycoprotein (unknown origin); type: ADME; details: human
[20] = Ratio of drug level in liver to plasma in Sprague-Dawley rat at 15 mg/kg, po administered via gavage measured after 24 hrs by LC/MS/MS analysis; type: ADME, organism-based; design: dose 15 mg/kg, route oral
Procedure, shortened: (§2)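 Single oral dose (dog 14 mg/kg, rat 15 mg/kg), with liver and plasma sampled 24 h post-dose. Plasma was precipitated with two volumes of ACN containing internal standard and centrifuged. Tissue was weighed and homogenized in 2 volumes of 20% Hanks buffer/80% ACN. LC/MS/MS used a C18 column at 60 °C, ammonium formate/formic acid water–methanol gradient, and SRM detection. LLQ was 5 nM. Ratio is liver over plasma level.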

Homo sapiens [21] = test: Cardiovascular toxicity in Hepatitis C virus genotype 1 infected human assessed as mild bradycardia at 120 mg, po by electrocardiography; type: organism-based; details: in vivo
Salmonella typhimurium = test: Mutagenicity in Salmonella typhimurium by Ames test; type: toxicity, organism-based; details: salmonella enterica subsp. enterica serovar typhimurium
[22] = tested on: Human immunodeficiency virus; test: Antiviral activity against Human immunodeficiency virus; type: functional, organism-based
[23] = Oral bioavailability in cynomolgus monkey at 3 mg/kg administered via gavage by LC/MS/MS analysis; type: ADME, organism-based, Macaca fascicularis; details: in vivo
[24] = Half life in rat liver microsomes at 3 uM by LC/MS/MS analysis; type: ADME
Procedure, shortened: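 Pooled liver microsomes were run in triplicate per species. Each incubation held 3 μM test compound in 0.1 M potassium phosphate pH 7.4 at 37 °C, with 0.9 mg/mL microsomal protein, 0.033 mM MgCl2 and an NADPH-regenerating system. Proteins were precipitated with two volumes of ACN containing internal standard, and supernatants were analysed by LC/MS/MS.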

[25] = Ratio of drug level in liver to plasma in Beagle dog at 14 mg/kg, po measured after 24 hrs by LC/MS/MS analysis; type: ADME, organism-based, Canis lupus familiaris; design: dose 14 mg/kg, route oral; procedure, shortened: as §2
[26] = Terminal half life in po dosed human; type: ADME, organism-based; details: in vivo, read-out: beta t1/2 (converted)
Homo sapiens [27] = test: Cardiovascular toxicity in Hepatitis C virus genotype 1 infected human assessed as PR-interval prolongation at 120 mg, po by electrocardiography; type: organism-based; details: in vivo
[28] = Apparent terminal half life in Sprague-Dawley rat at 5 mg/kg, iv by LC/MS/MS analysis; type: ADME, organism-based; design: dose 5 mg/kg, route intravenous; details: in vivo, read-out: betat1/2(app) (converted)
[29] = Oral bioavailability in Sprague-Dawley rat at 15 mg/kg administered via gavage by LC/MS/MS analysis; type: ADME, organism-based; details: in vivo

Chain of Cytochrome P450 3A4 (P08684 whole entry): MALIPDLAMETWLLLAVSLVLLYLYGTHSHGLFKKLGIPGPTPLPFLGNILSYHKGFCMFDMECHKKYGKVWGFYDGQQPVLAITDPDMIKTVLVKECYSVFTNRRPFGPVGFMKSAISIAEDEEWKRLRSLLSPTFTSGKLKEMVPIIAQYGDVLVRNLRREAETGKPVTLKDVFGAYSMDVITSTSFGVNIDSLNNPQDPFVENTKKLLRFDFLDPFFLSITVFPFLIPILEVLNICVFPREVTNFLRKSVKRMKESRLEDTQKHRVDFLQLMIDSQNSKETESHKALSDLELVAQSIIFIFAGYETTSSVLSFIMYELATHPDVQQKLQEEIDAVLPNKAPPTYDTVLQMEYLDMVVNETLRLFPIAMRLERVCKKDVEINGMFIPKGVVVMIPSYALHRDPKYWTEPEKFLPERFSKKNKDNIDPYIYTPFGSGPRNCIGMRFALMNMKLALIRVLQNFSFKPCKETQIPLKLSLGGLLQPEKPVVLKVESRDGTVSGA

C=C[C@@H]1C[C@]1(NC(=O)[C@@H]1C[C@@H](Oc2nccc3cc(OC)ccc23)CN1C(=O)[C@@H](NC(=O)OC(C)(C)C)C(C)(C)C)C(=O)NS(=O)(=O)C1CC1
bioavailability [1]: 51%
Activity (Hepatitis C virus [2]): Dose-dependent effect
Activity [3]: Non-toxic
CC50 [4]: > 100000 nM
Km [5]: 1.4 µM
EC50 (Hepatitis C virus [6]): 8.3 nM
Km [7]: 1.4 µM
AUC [8]: 14.1 µM·h
Activity (Homo sapiens [9]): Toxic
Activity (Homo sapiens [10]): Toxic
Tmax [11]: 1.5 h
Activity (Homo sapiens [12]): Toxic
Km [13]: 1.4 µM
Activity (Homo sapiens [14]): Toxic
Drug uptake (Liver): 64710 ng
EC50 (Hepatitis C virus [15]): 2.8 nM
IC50 (Cytochrome P450 3A4): 2000 nM
AUC at 4 h [16]: 10.4 µM·h
Activity [17]: inactive
Activity [18]: inactive
Activity [19]: Active
Kp at 24 h [20]: 136
Activity (Homo sapiens [21]): Toxic
Activity (Salmonella typhimurium): Non-toxic
Activity [22]: inactive
bioavailability [23]: < 1%
half-life at 3 µM [24]: > 1 h
Kp at 24 h [25]: 75
half-life [26]: 4 h
Activity (Homo sapiens [27]): Toxic
half-life [28]: 4.4 h
bioavailability [29]: 18%
